EWS-Fli block: EWS/Fli-driven NR0B1 reporter inhibitors, primary screen, A673 cells, NR0B1 luciferase, luminescence, MLPCN library; viability-normalised; inhibition, % at 12.6 µM; actives 0.67% (n = 350,000); AID 651661, 2012;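 active means mean inhibition of at least 50% after viability correction, with every replicate also passing that limit; inconclusive means mean reaches 50% but only one of two replicates passes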;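 further: firefly luciferase signal divided by Alamar Blue viability fluorescence both relative to DMSO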
PAX8 inh HTS: inhibitors of PAX8-driven TPO luciferase reporter, primary screen, RMG-I cells, single concentration | actives 1.2% (n = 360,000) | inhibition, % at 12.6 µM | SteadyGlo, 24 h | AID 652154, 2013;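 active means mean replicate inhibition at least 60% with every replicate also reaching 60%; inconclusive means only one of the two criteria is met; inactive means mean below 60% and not all replicates reaching 60%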;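 further: luciferase light reporting Pax8 driven TPO promoter activity; plate controls were median of neutral control wells for no effect and mitoxantrone controls for full effect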
AF4-AF9 inh: inhibitors of AF4 peptide binding to AF9, primary screen, biochemical, AlphaScreen, biotin-AF4 peptide, FLAG-AF9, single point. Protein AF-9 (Homo sapiens), P42568. actives 0.47% (n = 350,000). inhibition, % at 10 µM. AID 651704, 2012;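 active means every replicate reaching a set inhibition limit, whatever the replicate mean, cut at about 25% in these data; inconclusive means mean inhibition reaches that limit but some replicates miss it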;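 further: 0% = plate neutral control median and 100% = total signal loss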
Target sequence (P42568 whole entry, looked up): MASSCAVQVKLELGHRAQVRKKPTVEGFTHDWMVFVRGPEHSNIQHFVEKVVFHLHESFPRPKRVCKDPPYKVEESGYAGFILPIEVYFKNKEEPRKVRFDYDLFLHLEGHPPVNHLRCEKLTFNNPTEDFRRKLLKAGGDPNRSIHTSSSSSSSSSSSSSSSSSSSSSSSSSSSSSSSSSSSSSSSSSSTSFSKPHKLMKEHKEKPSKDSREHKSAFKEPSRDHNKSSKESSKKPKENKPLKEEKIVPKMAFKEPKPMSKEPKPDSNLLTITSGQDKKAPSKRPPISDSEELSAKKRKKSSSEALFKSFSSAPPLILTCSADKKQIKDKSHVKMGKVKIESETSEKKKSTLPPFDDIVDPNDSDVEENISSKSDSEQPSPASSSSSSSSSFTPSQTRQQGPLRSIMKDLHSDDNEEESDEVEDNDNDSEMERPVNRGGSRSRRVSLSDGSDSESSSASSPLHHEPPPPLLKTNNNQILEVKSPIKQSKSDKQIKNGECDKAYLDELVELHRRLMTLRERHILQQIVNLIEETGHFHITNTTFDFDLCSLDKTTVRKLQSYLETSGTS
N-glyco inh: increase of ERlucT glycosylation luciferase signal, primary screen, N-linked glycosylation inhibitor project, D54 ERlucT cells, luminescence, set 2. reporter increase, % at 12.5 µM. AID 588692, 2011. actives 0.23% (n = 360,000). D54 ERlucT glycosylation luciferase reporter, 24 h; percent of 100 nM tunicamycin response;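 active means mean luciferase reporter signal, scaled so untreated is 0 and the glycosylation-blocking control 100, at or above a set limit in every replicate; inconclusive means mean reaches the limit but not every replicate does; inactive means mean below the limit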;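 further: luciferase carries N-glycosylation sites so blocking glycosylation raises the light; 0% = median of neutral control wells and 100% = median of 100 nM tunicamycin wells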
FN deposition inh: inhibitors of fibronectin matrix deposition, primary screen, AH1F cells, Alexa488-fibronectin fluorescence, plate reader; AH1F fibroblasts, overnight; inhibition, % at 12.6 µM; actives 0.086% (n = 350,000); AID 743247, 2014;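 active means mean inhibition across replicates of 30% or more, regardless of how many single replicates reach that level; inconclusive means mean under 30% yet at least half of replicates reach 30%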;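 further: positive control wells lacked labelled fibronectin entirely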
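Material: AH1F fibroblasts assembling fluorescent fibronectin matrix; amount: 10000 AH1F cells/well; medium: DMEM, 2% serum; reagent: Alexa488-fibronectin, 24 nM final in well; dosing: single compound dose, delivered by pin transfer; incubation: 1 h adhesion, overnight exposure; detection: fluorescence after three HBSS washes, excitation 485 nm, emission 525 nm; measure: fibronectin deposition inhibition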
HIV Env fusion: inhibitors of HIV-1 Env-driven cell-cell fusion, primary screen, HeLa-JRFL effector, CEM21 target cells, luciferase | inhibition, % at 12.3 µM | actives 1.1% (n = 360,000);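 active means mean replicate inhibition score of at least 50 and every replicate individually at or above 50; inconclusive means only one of the two criteria met; inactive means mean below 50 and not all replicates reaching 50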;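 further: 0% = plate neutral controls and 100% = maraviroc near 300 nM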
* hit, by the source's call; i = inactive; ? = inconclusive; . = no result given; [ ] = another dose, or the depositor's remark. Shown are actives, neighbours in structure and some others; about 2.5% of the full set was active somewhere.

SMILES	EWS-Fli block	PAX8 inh HTS	AF4-AF9 inh	N-glyco inh	FN deposition inh	HIV Env fusion
Cc1nc(-c2ccc(NC(=O)c3ccco3)cc2)cs1	83.6*	87.5*	1.3	-20.7	-3.4	27.8
COc1ccc2cc3c(N)nn(C(=O)Cc4c[nH]c5ccccc45)c3nc2c1	21.9	8.4	13.6	-13.7	12.9	90.2*
C[C@H]1CN([C@@H](C)CO)C(=O)Cc2cc(NC(=O)Nc3ccc(C(F)(F)F)cc3)ccc2O[C@H]1CN(C)S(=O)(=O)c1ccc(Cl)cc1	57.1*	.	-4.3	.	.	-87.5[16.7 µM]
O=C1c2ccc(-c3nc4ccccc4o3)cc2C(=O)N1Cc1ccccc1	.	63.6*	.	-4.2	14.0	36.6
Cn1c(-c2ccccc2)c(/C=N/NC(=O)c2cccnc2)c2ccccc21	-21.0	-62.6	1.9	46.9*	5.9	-17.8
O=C(CN1CCOCC1)NCC[C@H]1CC[C@H](NS(=O)(=O)c2ccc(Cl)cc2)[C@H](CO)O1	0.8	-7.2	-2.3	.	16.3	5.3[16.7 µM]
CCCN(C)C[C@@H]1Oc2cc(C#Cc3cccnc3)ccc2S(=O)(=O)N([C@H](C)CO)C[C@@H]1C	3.6	.	0.8	.	.	24.9[16.7 µM]
O=C(NCc1ccc2c(c1)OCO2)c1cccc(C(=O)NCc2ccc3c(c2)OCO3)c1	.	.	.	-2.5	.	.
O=C(O)CCCN1C(=O)/C(=C\C(Cl)=C\c2ccccc2)SC1=S	?	114.5*	-4.5	17.7	10.3	-103.7
CN1CCN(CCCNC(=O)c2ccc(/C=C3\Sc4ccccc4N(Cc4ccccc4F)C3=O)cc2)CC1	7.6	-1.0	36.3*	-2.1	0.0	4.2
CC(=O)O[C@@H]1C[C@H]2C(C)(C)C(=O)C=C[C@]2(C)[C@H]2CC[C@@]3(C)[C@H](c4ccoc4)OC(=O)[C@H]4O[C@]43[C@@]21C	12.9	75.3*	6.5	-2.8	13.0	-63.1
CCc1ccc(Oc2coc3cc(OCC(=O)Nc4cc(C)ccc4C)ccc3c2=O)cc1	39.2	2.7	1.4	66.1*	3.3	-22.8
CCOc1ccc(NC2=CC(=O)C(=O)c3ccccc32)cc1	12.0	49.5	1.6	-20.1	11.5	-8.9
C[C@@H]1CN([C@H](C)CO)C(=O)c2cc(N(C)C)ccc2O[C@@H]1CN(C)Cc1ccc(C(=O)Nc2ccccc2N)cc1	73.9*	50.3	2.8	.	.	-5.2[16.7 µM]
CO[C@@H]1CN(C)C(=O)c2ccc(NC(C)=O)cc2OC[C@H](C)N(C(=O)c2cccnc2)C[C@H]1C	-2.2	.	2.3	.	-1.1	.
Fc1cccc(NCCc2c[nH]c3ccccc23)n1	-11.8	-50.9	7.6	-0.7	0.2	-60.5
Cc1ccc(NC(=O)COC(=O)c2cccc3c2C(=O)c2ccccc2C3=O)c(C)c1	.	0.4	.	-0.6	6.7	-7.1
Cc1cccc(COCC(Cc2ccccc2)N2CCN(C(=O)c3cccc(C)c3)CCC2=O)c1 (stereo not drawn)	26.9	6.8	3.5	-2.0	-5.6	50.9
CNC[C@@H]1OCCCC[C@H](C)Oc2ccc(NC(=O)NC3CCCCC3)cc2C(=O)N([C@H](C)CO)C[C@@H]1C	-0.6	-3.8	.	.	.	2.2[16.7 µM]
CCCNC(=O)Nc1ccc2c(c1)OC[C@@H](C)N(Cc1ccccc1)C[C@@H](C)[C@@H](OC)CN(C)C2=O	0.0	.	-0.2	.	-2.2	.
C[C@@H]1CN([C@@H](C)CO)C(=O)Cc2cc(NC(=O)Nc3ccccc3)ccc2O[C@H]1CN(C)Cc1ccc(-c2ccccc2)cc1	10.2	68.4*	-0.2	.	.	22.6[16.7 µM]
CC(C)CC[n+]1ccccc1/C=C/c1ccc(N(C)C)cc1	48.8	82.3*	9.9	-1.6	-57.5	60.6*
Cc1ccccc1-c1cnc2c(c1)C(=O)N([C@@H](C)CO)C[C@H](C)[C@H](CN(C)C(=O)c1ccncc1)O2	10.0	.	-0.7	.	.	0.0[16.7 µM]
Cc1ccc(/C=C2/SC(=S)N(CCCC(=O)Nc3ccc(O)cc3)C2=O)cc1	49.5	80.9*	0.8	-5.5	1.6	55.2*
O=c1cc(-c2ccc(O)cc2)oc2ccc3ccccc3c12	88.6*	110.3*	2.0	-17.0	-7.1	.
Cc1noc(C)c1S(=O)(=O)N(C)C[C@@H]1Oc2ccc(NC(=O)Nc3ccc(C(F)(F)F)cc3)cc2CC(=O)N([C@H](C)CO)C[C@@H]1C	8.2	29.5	.	.	3.6	59.8*[16.7 µM]
C(/C=C/c1ccccc1)=N/N1CCN(c2ccccc2)CC1	.	.	.	5.8	-7.6	-85.5

Screens as filed in PubChem.
